Experimental findings from ChEMBL document CHEMBL3621102, “Structure-activity study of quinazoline derivatives leading to the discovery of potent EGFR-T790M inhibitors” (Eur J Med Chem, 2015) are described below.

The target in assay [1] is Epidermal growth factor receptor (Homo sapiens, UniProt P00533). In words: Inhibition of EGFR (unknown origin) by ELISA method. (ELISA stands for enzyme-linked immunosorbent assay.)
The subject of assay [2] is NCI-H1975. The assay is described as follows: Antiproliferative activity against human NCI-H1975 cells assessed as growth inhibition. The class given is functional. The method, boiled down:
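NCI-H1975 cells were grown in RPMI with 1 mM sodium pyruvate, 10% FBS and 1% penicillin-streptomycin, under humidified 5% CO₂ at 37 °C. Growth inhibition was read as GI₅₀.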

The structures appear in SMILES notation.

Chain of Epidermal growth factor receptor (P00533 whole entry): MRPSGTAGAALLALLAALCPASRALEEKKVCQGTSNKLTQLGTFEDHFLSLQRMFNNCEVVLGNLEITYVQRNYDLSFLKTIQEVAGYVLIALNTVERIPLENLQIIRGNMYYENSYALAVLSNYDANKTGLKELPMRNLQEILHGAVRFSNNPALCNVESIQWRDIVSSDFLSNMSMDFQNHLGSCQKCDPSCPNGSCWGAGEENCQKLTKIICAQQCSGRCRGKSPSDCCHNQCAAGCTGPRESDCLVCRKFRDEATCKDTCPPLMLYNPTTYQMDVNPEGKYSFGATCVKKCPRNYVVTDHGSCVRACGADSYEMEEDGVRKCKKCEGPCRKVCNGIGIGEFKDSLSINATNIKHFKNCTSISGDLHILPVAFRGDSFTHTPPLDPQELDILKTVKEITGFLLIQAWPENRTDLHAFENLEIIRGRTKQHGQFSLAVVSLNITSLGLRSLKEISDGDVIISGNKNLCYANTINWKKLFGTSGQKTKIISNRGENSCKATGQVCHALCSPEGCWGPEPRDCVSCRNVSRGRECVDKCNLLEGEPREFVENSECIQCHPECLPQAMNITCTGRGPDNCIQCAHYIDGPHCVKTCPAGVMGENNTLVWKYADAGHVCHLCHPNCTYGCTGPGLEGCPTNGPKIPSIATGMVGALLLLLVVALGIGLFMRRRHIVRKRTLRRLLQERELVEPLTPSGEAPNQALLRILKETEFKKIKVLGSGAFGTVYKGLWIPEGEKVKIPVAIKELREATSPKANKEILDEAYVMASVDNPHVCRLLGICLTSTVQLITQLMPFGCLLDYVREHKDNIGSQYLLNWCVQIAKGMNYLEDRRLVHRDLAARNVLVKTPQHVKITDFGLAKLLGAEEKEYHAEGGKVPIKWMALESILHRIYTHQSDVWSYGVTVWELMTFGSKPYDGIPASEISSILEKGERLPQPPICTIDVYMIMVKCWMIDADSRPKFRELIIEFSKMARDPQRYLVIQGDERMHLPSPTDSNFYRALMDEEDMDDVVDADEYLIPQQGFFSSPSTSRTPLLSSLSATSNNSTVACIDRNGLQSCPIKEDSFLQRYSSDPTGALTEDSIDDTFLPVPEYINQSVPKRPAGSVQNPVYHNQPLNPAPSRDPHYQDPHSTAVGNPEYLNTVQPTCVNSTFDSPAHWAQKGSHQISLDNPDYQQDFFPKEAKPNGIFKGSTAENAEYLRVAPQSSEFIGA

The compound `O=C1CCN(C/C=C/C(=O)Nc2cc3c(Nc4ccc(F)c(Cl)c4)ncnc3cc2O[C@H]2CCOC2)CC1` yielded a concentration for half-maximal inhibition (IC50) in assay [1] of 520 nM.
As to `C#Cc1cccc(Nc2ncnc3cc(OCC)c(NC(=O)/C=C/CN4CCCCC4)cc23)c1`, in assay [2], the GI50 was found to be 30.4 nM. In assay [1], this compound yielded an IC50 of 6.1 nM.
With `C#Cc1cccc(Nc2ncnc3cc(OC)c(NC(=O)/C=C/CN(C)C4CC4)cc23)c1`, the GI50 in assay [2] is 70.5 nM. This compound had an IC50 in assay [1] of 3.3 nM.
In turn, `COCCOc1cc2ncnc(Nc3ccc(F)c(Cl)c3)c2cc1NC(=O)/C=C/CN1CC[S+]([O-])CC1` yielded an IC50 in assay [1] of 357 nM.
On to `C#Cc1cccc(Nc2ncnc3cc(O[C@H]4CCOC4)c(NC(=O)C=C)cc23)c1`, for which it took 32.2 nM to reach half-maximal inhibition in assay [1] (IC50).
As to `C#Cc1cccc(Nc2ncnc3cc(OC)c(NC(=O)/C=C/CN4CCCCC4)cc23)c1`, the GI50 in assay [2] is 48.9 nM. Moreover, the midpoint of inhibition in assay [1], the IC50, lay at 2.7 nM.
On to `COCCOc1cc2ncnc(Nc3ccc(OCc4ccccn4)c(Cl)c3)c2cc1NC(=O)/C=C/CN(C)C`, for which the IC50 in assay [1] was found to be 5.4 nM.
In the case of `C#Cc1cccc(Nc2ncnc3cc(OC4CCOCC4)c(NC(=O)/C=C/CN(C)C)cc23)c1`, the IC50 in assay [1] worked out at 6 nM.
The same measure, in the same setting: as for `CN(C)C/C=C/C(=O)Nc1cc2c(Nc3ccc(OCc4cccc(F)c4)cc3)ncnc2cc1O[C@H]1CCOC1`, the figure is 134 nM.
As for `COc1cc2ncnc(Nc3ccc(F)c(Cl)c3)c2cc1NC(=O)/C=C/CNC1CC(F)(F)C1`, the GI50 in assay [2] turned out to be 98.7 nM. In addition, in assay [1], the IC50 came out at 141 nM.
Turning to `O=C(/C=C/CN1CCCCC1)Nc1cc2c(Nc3ccc(F)c(Cl)c3)ncnc2cc1O[C@H]1CCOC1`, the GI50 in assay [2] turned out to be 168 nM. The same compound yielded an IC50 in assay [1] of 5.3 nM.
As for `CCOc1cc2ncnc(Nc3ccc(F)c(Cl)c3)c2cc1NC(=O)/C=C/CN(C)C1CC1`, in assay [2], the 50% growth inhibitory concentration (GI50) is 160 nM. In assay [1], this compound yielded an IC50 of 5.5 nM.
As to `C#Cc1cccc(Nc2ncnc3cc(O[C@H]4CCOC4)c(NC(=O)/C=C/CN4CCCCC4)cc23)c1`, the GI50 in assay [2] was 40.1 nM. It took 5.3 nM to reach half-maximal inhibition in assay [1] (IC50).
Regarding `COc1cc2ncnc(Nc3ccc(F)c(Cl)c3)c2cc1NC(=O)/C=C/CN1CCCCC1` [DACOMITINIB ANHYDROUS], the concentration for 50% growth inhibition (GI50) in assay [2] is 123 nM.
The compound `C=CC(=O)Nc1cc2c(Nc3ccc(NC(=O)C=C)c(C(F)(F)F)c3)ncnc2cc1OCCOC` returned an IC50 in assay [1] of 115 nM.
On the same count and under the same terms, as for `C=CC(=O)Nc1cc2c(Nc3ccc(F)c(Cl)c3)ncnc2cc1O[C@H]1CCOC1`, the figure is 5.8 nM.
Compound `C=CC(=O)Nc1cc2c(Nc3ccc(Br)cc3F)ncnc2cc1O[C@H]1CCOC1` showed an IC50 in assay [1] of 121 nM.
Take `CN(C)C/C=C/C(=O)Nc1cc2c(Nc3ccc(OCc4cccc(F)c4)c(Cl)c3)ncnc2cc1O[C@H]1CCOC1`: the IC50 in assay [1] stood at 510 nM.
With `C#Cc1cccc(Nc2ncnc3cc(OCCOC)c(NC(=O)C=C)cc23)c1`, the IC50 in assay [1] was 1.8 nM.
Still for that read-out and setting: as for `O=C(/C=C/CN1CC[S+]([O-])CC1)Nc1cc2c(Nc3ccc(F)c(Cl)c3)ncnc2cc1O[C@H]1CCOC1`, the figure is 109 nM; as for `C=CC(=O)Nc1cc2c(Nc3ccc(OCc4cccc(F)c4)c(Cl)c3)ncnc2cc1O[C@H]1CCOC1`, 560 nM.
In turn, `COc1cc2ncnc(Nc3ccc(F)c(Cl)c3)c2cc1NC(=O)/C=C/CN1CC[S+]([O-])CC1` returned an IC50 in assay [1] of more than 1000 nM.
`O=C(/C=C/CNC1CC1)Nc1cc2c(Nc3ccc(F)c(Cl)c3)ncnc2cc1OCC(F)(F)F`: the GI50 in assay [2] worked out at 20.3 nM.
In the case of `COCCOc1cc2ncnc(Nc3ccc(OCc4cccc(F)c4)cc3)c2cc1NC(=O)/C=C/CN(C)C`, the IC50 in assay [1] came out at 91 nM.
Turning to `COCCOc1cc2ncnc(Nc3ccc(F)c(C#N)c3)c2cc1NC(=O)/C=C/CN(C)C`, in assay [1], the IC50 was more than 1000 nM.
For `COc1cc2ncnc(Nc3ccc(F)c(Cl)c3)c2cc1NC(=O)/C=C/CN(C1CC1)C1CC1`, the IC50 in assay [1] is more than 1000 nM.
Consider `C#Cc1cccc(Nc2ncnc3cc(OC4CCN(C)CC4)c(NC(=O)/C=C/CN(C)C)cc23)c1`, for which half-maximal inhibition in assay [1] (IC50) was put at 8.1 nM.
As for `O=C(/C=C/CNC1CC1)Nc1cc2c(Nc3ccc(F)c(Cl)c3)ncnc2cc1OC(F)F`, the GI50 in assay [2] is 34.6 nM. This compound came in with an IC50 in assay [1] of 9.6 nM.
In assay [1], `O=C(/C=C/CN(C1CC1)C1CC1)Nc1cc2c(Nc3ccc(F)c(Cl)c3)ncnc2cc1O[C@H]1CCOC1` displayed an IC50 of more than 1000 nM.
In assay [1], `CN(C)C/C=C/C(=O)Nc1cc2c(Nc3ccc(OCc4ccccn4)c(Cl)c3)ncnc2cc1O[C@H]1CCOC1` yielded a half-maximal inhibitory concentration (IC50) of 8.1 nM.
Consider `CN(C)C/C=C/C(=O)Nc1cc2c(Nc3ccc(F)c(C#N)c3)ncnc2cc1O[C@H]1CCOC1`, for which the IC50 in assay [1] was 147 nM.
As to `COCCOc1cc2ncnc(Nc3ccc(F)c(Cl)c3)c2cc1NC(=O)/C=C/CN(C)C`, the IC50 in assay [1] worked out at 1.2 nM.
With `C=CC(=O)Nc1cc2c(Nc3ccc(Cl)c(C(F)(F)F)c3)ncnc2cc1OCCOC`, the IC50 in assay [1] was more than 1000 nM.
In the case of `COCCOc1cc2ncnc(Nc3ccc(F)c(Cl)c3)c2cc1NC(=O)/C=C/CN1CCCCC1`, the GI50 in assay [2] turned out to be 92.3 nM. Moreover, inhibition in assay [1] was half-maximal at 2.1 nM (IC50).
For `C#Cc1cccc(Nc2ncnc3cc(O[C@H]4CCOC4)c(NC(=O)/C=C/CN(C)C)cc23)c1`, in assay [1], inhibition was half-maximal at 1.2 nM (IC50).
Turning to `COCCOc1cc2ncnc(Nc3ccc(NC(=O)/C=C/CN(C)C)c(C(F)(F)F)c3)c2cc1NC(=O)/C=C/CN(C)C`, half-maximal inhibition in assay [1] (IC50) required 102 nM.
As to `C=CC(=O)Nc1cc2c(Nc3ccc(OCc4cccc(F)c4)cc3)ncnc2cc1O[C@H]1CCOC1`, the IC50 in assay [1] turned out to be 72.2 nM.
Consider `CN(C)C/C=C/C(=O)Nc1cc2c(Nc3ccc(OCc4ccccn4)cc3)ncnc2cc1O[C@H]1CCOC1`, for which, in assay [1], the IC50 turned out to be 9 nM.
Compound `C=CC(=O)Nc1cc2c(Nc3ccc(OCc4cccc(F)c4)c(Cl)c3)ncnc2cc1OCCOC` yielded an IC50 in assay [1] of 102 nM.
Turning to `C=CC(=O)Nc1cc2c(Nc3ccc(F)c(C#N)c3)ncnc2cc1OCCOC`, in assay [1], the IC50 came out at 196 nM.
Turning to `COc1cc2ncnc(Nc3ccc(F)c(Cl)c3)c2cc1NC(=O)/C=C/CN(C)C1CC1`, the GI50 in assay [2] came to 32.2 nM. Inhibition in assay [1] was half-maximal at 26.9 nM (IC50).
The compound `COCCOc1cc2ncnc(Nc3ccc(Br)cc3F)c2cc1NC(=O)/C=C/CN(C)C` came in with an IC50 in assay [1] of 3 nM.
The compound `C=CC(=O)Nc1cc2c(Nc3ccc(Cl)c(C(F)(F)F)c3)ncnc2cc1O[C@H]1CCOC1` returned a half-inhibitory concentration (IC50) in assay [1] of 105 nM.
Same read-out and setting: as for `COCCOc1cc2ncnc(Nc3ccc(Cl)c(C(F)(F)F)c3)c2cc1NC(=O)/C=C/CN(C)C`, the figure is 574 nM.
Still for that read-out and setting: as for `COCCOc1cc2ncnc(Nc3ccc(OCc4ccccn4)cc3)c2cc1NC(=O)/C=C/CN(C)C`, the figure is 10 nM.
In turn, `C=CC(=O)Nc1cc2c(Nc3ccc(F)c(C#N)c3)ncnc2cc1O[C@H]1CCOC1` came in with a 50% inhibitory concentration (IC50) in assay [1] of 167 nM.
With `C=CC(=O)Nc1cc2c(Nc3ccc(OCc4ccccn4)cc3)ncnc2cc1O[C@H]1CCOC1`, the IC50 in assay [1] came out at 100 nM.
In assay [1], `COCCOc1cc2ncnc(Nc3ccc(OCc4cccc(F)c4)c(Cl)c3)c2cc1NC(=O)/C=C/CN(C)C` returned an IC50 of more than 1000 nM.
As for `COCCOc1cc2ncnc(Nc3ccc(F)c(Cl)c3)c2cc1NC(=O)/C=C/CN(C)C1CC1`, the GI50 in assay [2] was 87.1 nM. Besides, the half-inhibitory concentration (IC50) in assay [1] was found to be 8.9 nM.
In turn, `CCOc1cc2ncnc(Nc3ccc(F)c(Cl)c3)c2cc1NC(=O)/C=C/CN(C1CC1)C1CC1` registered an IC50 in assay [1] of more than 1000 nM.

By IC50 is commonly meant the concentration that gives 50% inhibition. High values mean a need for much substance, low ones inhibition by little substance. The term GI50 denotes the concentration giving 50% growth inhibition.
